Results: ChEMBL document CHEMBL1122401, “Synthesis and pharmacological activity of 6-[(E)-2-(2,6,6-trimethyl-1-cyclohexen-1-yl)ethen-1-yl]- and 6-(1,2,3,4-tetrahydro-1,1,4,4-tetramethyl-6-naphthyl)-2-naphthalenecarboxylic acids” (1983)
Blank lines part the entries; values can stand above or below the compound they belong to.

Key:
[1] = Relative activity as reciprocal of the ratio of ED50 (retinoid) / ED50 (retinoic acid) when control was 6 x 10e-12; type: functional
Cricetinae gen. sp. [2] = experiment: Reversal of keratinization process in hamster tracheal organ culture at concentration of 10e-11 M expressed as percent of active cultures out of 5 cultures; type: functional, Trachea
Cricetinae gen. sp. [3] = experiment: Reversal of keratinization process in hamster tracheal organ culture at concentration of 10e-10 M expressed as percent of active cultures out of 13 cultures; type: functional, Trachea
Cricetinae gen. sp. [4] = experiment: Reversal of keratinization process in hamster tracheal organ culture at concentration of 10e-8 M expressed as percent of active cultures out of 7 cultures; type: functional, Trachea
[5] = target: T1, Ornithine decarboxylase (Mus musculus) (UniProt P00860); experiment: Percent inhibition of induction of ODC(ornithine decarboxylase) by TPA in mouse skin at a dose of 17.0 nmol
T1 sequence (whole entry): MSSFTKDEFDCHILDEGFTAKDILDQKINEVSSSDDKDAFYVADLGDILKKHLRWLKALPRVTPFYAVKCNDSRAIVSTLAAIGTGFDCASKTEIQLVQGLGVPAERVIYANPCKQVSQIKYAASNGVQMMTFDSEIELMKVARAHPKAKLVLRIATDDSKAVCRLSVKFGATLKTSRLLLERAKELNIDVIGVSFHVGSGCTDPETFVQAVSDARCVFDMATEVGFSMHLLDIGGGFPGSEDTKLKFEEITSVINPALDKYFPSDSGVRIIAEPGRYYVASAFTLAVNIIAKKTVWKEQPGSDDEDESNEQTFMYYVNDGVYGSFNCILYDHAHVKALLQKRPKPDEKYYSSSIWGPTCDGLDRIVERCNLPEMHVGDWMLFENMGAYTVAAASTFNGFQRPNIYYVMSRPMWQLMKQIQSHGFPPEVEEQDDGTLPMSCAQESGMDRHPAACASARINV
Outline: (§1)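 ODC induction by the tumour-promoting phorbol ester TPA, measured in mouse dorsal epidermis. Retinoid was tested at 1.7 or 17 nmol dose levels. Activity is expressed as a percentage of that of retinoic acid at the same dose.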

Cricetinae gen. sp. [6] = experiment: Reversal of keratinization process in hamster tracheal organ culture at concentration of 10e-9 M expressed as percent of active cultures out of 12 cultures; type: functional, Trachea
[7] = target: T1, Ornithine decarboxylase (Mus musculus); experiment: Percent inhibition of induction of ODC(ornithine decarboxylase) by TPA in mouse skin at a dose of 1.7 nmol; outline: as §1
[8] = Relative activity as reciprocal of the ratio of ED50 (retinoid) / ED50 (retinoic acid) when control was 7 x 10e-12; type: functional
Cricetinae gen. sp. [9] = experiment: Reversal of keratinization process in hamster tracheal organ culture at concentration of 10e-11 M expressed as percent of active cultures out of 22 cultures; type: functional, Trachea
Cricetinae gen. sp. [10] = experiment: Reversal of keratinization process in hamster tracheal organ culture at concentration of 10e-10 M expressed as percent of active cultures out of 22 cultures; type: functional, Trachea
Cricetinae gen. sp. [11] = experiment: Reversal of keratinization process in hamster tracheal organ culture at concentration of 10e-12 M expressed as percent of active cultures out of 15 cultures; type: functional, Trachea
Cricetinae gen. sp. [12] = experiment: Reversal of keratinization process in hamster tracheal organ culture at concentration of 10e-9 M expressed as percent of active cultures out of 7 cultures; type: functional, Trachea
[13] = Relative activity as reciprocal of the ratio of ED50 (retinoid) / ED50 (retinoic acid) when control was 3 x 10e-11; type: functional

inhibition [5]: 48%
inhibition [7]: 30%
SMILES: CC1=C(/C=C/c2ccc3cc(C(=O)O)ccc3c2)C(C)(C)CCC1
Ratio [1]: 0.4
Active culture (Cricetinae gen. sp. [2]): 20%
Active culture (Cricetinae gen. sp. [3]): 46%
Active culture (Cricetinae gen. sp. [4]): 100%
Active culture (Cricetinae gen. sp. [6]): 92%

SMILES: CC1(C)CCC(C)(C)c2cc(-c3ccc4cc(C(=O)O)ccc4c3)ccc21
Ratio [8]: > 10
Active culture (Cricetinae gen. sp. [9]): 77%
Active culture (Cricetinae gen. sp. [10]): 95%
Active culture (Cricetinae gen. sp. [11]): 27%
Active culture (Cricetinae gen. sp. [12]): 100%
inhibition [5]: 80%
inhibition [7]: 56%

SMILES: CC1=C(/C=C/C(C)=C/c2ccc(C(=O)O)cc2)C(C)(C)CCC1
Ratio [13]: 1
